From ChEMBL document CHEMBL1158464, “Structure-activity relationships and cancer-cell selective toxicity of novel inhibitors of glioma-associated oncogene homologue 1 (Gli1) mediated transcription” (J Med Chem, 2009) come the findings set out here.

In one data set the test system is HepG2. As to the kind of experiment: Cytotoxicity against human HepG2 cells at 40 uM/well after 68 hrs by alamar blue assay. The format is functional, cell-based. The procedure, abridged:
(§1)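 Cells plated in appropriate medium 24 h before compound. A 10 mM DMSO stock was diluted in EMEM to 160 µM (4×) and added in triplicate to a final 40 µM. Incubated 68 h at 37 °C, then Alamar Blue for 4 h at 37 °C. Fluorescence read at ex 510/em 590 nm. Viability taken relative to DMSO control wells.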

For the next data set, the system named is Raji. As to the kind of experiment: Cytotoxicity against human Raji cells at 40 uM/well after 68 hrs by alamar blue assay. It is filed as functional, cell-based. The procedure, abridged:
as §1
(Resazurin is reduced to fluorescent resorufin, in cell work by metabolically active cells.)

For the next data set, the system named is LN-229. The data set can be described thus: Cytotoxicity against human LN229 cells at 40 uM/well after 68 hrs by alamar blue assay. The format is functional, cell-based. An outline of the steps:
as §1

The test system of the next data set is DU-145. The data set can be described thus: Cytotoxicity against human DU145 cells at 40 uM/well after 68 hrs by alamar blue assay. The format is functional, cell-based. The procedure, abridged: as §1
Another data set relates to MDA-MB-231. The data set can be described thus: Cytotoxicity against human MDA-MB-231 cells at 40 uM/well after 68 hrs by alamar blue assay. It is filed as functional, cell-based. An outline of the steps: as §1
A further data set has as its system SJRH30. As to the kind of experiment: Cytotoxicity against human Rh30 cells at 40 uM/well after 68 hrs by alamar blue assay. The format is functional, cell-based. An outline of the steps:
as §1

In data set [1] the target is T1, Zinc finger protein GLI1 (Homo sapiens) (UniProt P08151).
T1 sequence (whole entry): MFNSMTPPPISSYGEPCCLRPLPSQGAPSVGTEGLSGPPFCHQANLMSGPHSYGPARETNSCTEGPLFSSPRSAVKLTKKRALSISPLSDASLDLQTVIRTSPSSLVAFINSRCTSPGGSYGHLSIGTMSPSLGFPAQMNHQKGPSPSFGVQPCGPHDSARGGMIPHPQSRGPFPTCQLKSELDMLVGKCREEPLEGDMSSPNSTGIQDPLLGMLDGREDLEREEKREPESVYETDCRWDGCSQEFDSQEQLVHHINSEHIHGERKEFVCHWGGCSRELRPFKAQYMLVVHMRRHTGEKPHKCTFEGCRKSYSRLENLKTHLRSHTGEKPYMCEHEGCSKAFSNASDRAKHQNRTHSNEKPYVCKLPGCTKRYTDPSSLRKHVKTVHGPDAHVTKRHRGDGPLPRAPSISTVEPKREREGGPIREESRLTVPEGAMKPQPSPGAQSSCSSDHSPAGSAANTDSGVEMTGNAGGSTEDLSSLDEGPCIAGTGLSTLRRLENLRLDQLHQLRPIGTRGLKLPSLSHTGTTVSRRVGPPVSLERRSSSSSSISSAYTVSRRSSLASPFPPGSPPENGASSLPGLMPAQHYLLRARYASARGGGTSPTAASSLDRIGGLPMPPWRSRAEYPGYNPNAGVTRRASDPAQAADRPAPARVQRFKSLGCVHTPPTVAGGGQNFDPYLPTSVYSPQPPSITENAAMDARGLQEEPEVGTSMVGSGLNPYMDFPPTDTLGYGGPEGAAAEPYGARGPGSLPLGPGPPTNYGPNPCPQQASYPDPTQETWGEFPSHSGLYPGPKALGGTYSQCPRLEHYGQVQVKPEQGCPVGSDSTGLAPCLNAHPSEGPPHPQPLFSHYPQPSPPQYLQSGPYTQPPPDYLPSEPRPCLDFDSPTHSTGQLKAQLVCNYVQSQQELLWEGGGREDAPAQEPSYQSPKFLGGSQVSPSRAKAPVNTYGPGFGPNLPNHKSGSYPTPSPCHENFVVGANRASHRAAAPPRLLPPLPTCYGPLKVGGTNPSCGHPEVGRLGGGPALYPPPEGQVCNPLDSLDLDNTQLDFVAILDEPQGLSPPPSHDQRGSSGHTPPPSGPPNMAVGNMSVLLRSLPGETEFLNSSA
As to the kind of experiment: Inhibition of exogenously transfected human Gli1-mediated transcriptional activity in mouse C3H10T1/2 cells at 20 uM after 24 hrs by luciferase reporter gene assay. The conditions noted are these: C3H 10T1/2. It is filed as cell-based. The procedure, abridged: (§2)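 They were replated 18 h later, given compound or DMSO 6 h after plating, and exposed for 24 h at 37 °C, 5% CO2. Lysate was read by dual luciferase as firefly/Renilla, triplicate, DMSO = 0%. IC50 came from curve fitting.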

For data set [2], the target named is T1, Zinc finger protein GLI1 (Homo sapiens). The data set can be described thus: Inhibition of exogenously transfected human Gli1-mediated transcriptional activity in mouse C3H10T1/2 cells at 40 uM after 24 hrs by luciferase reporter gene assay. It is filed as cell-based. The conditions noted are these: C3H 10T1/2. An outline of the steps:
as §2
(In general: Reporter assays use an easily measured gene product as a stand-in for the process of interest.)

The next data set relates to Daoy. As to the kind of experiment: Cytotoxicity against human DaOY cells at 40 uM/well after 68 hrs by alamar blue assay. The format is functional, cell-based. An outline of the steps: as §1
The next data set concerns BJ. The data set can be described thus: Cytotoxicity against human TERT-immortalized human BJ cells at 40 uM/well after 68 hrs by alamar blue assay. The format is cell-based. The procedure, abridged: as §1

Calls of active or inactive are those of the source. No cut-off for these calls is given here.

With `COc1ccc(CCNC(=O)[C@@H](C)c2cccc(C(=O)c3ccccc3)c2)cc1O`, the result in the data set with HepG2 and with LN-229 was inactive. Besides, the result in the data set on Raji, in the data set with DU-145, in the data set on MDA-MB-231, in the data set with SJRH30 and in the data set with Daoy was Active. The inhibition entry in [1] and in data set [2] was “Active” in each case. For the same compound, the Activity entry in the data set with BJ is on record as “Non-toxic”.

As to `C[C@H](C(=O)NCc1ccc(O)cc1)c1cccc(C(=O)c2ccccc2)c1`, the result with HepG2 and with LN-229 was inactive. Besides, the outcome in the data set on Raji, in the data set with DU-145, in the data set on MDA-MB-231, with SJRH30 and in the data set on Daoy was Active. Moreover, the inhibition result in data set [1] and in data set [2] was “Active” each time. Also, the Activity result with BJ is given as “Non-toxic”.

Turning to `COc1ccccc1CCNC(=O)[C@@H](C)c1cccc(C(=O)c2ccccc2)c1`, the result in the data set on HepG2 and with LN-229 was inactive. The result with Raji, in the data set on DU-145, in the data set on MDA-MB-231, in the data set on SJRH30 and in the data set on Daoy was Active. The inhibition entry in data set [1] and in data set [2] was “Active” throughout. Moreover, the Activity entry with BJ is on record as “Non-toxic”.

`COc1ccc2c(c1)c(CC(=O)NCCc1ccc(O)cc1)c(C)n2C(=O)c1ccc(Cl)cc1`: the result in the data set on HepG2 and with LN-229 was inactive. Moreover, the outcome with Raji, in the data set on DU-145, with MDA-MB-231, in the data set on SJRH30 and in the data set with Daoy was Active. Besides, the inhibition result in data set [1] and in [2] was “Active” in each case. Moreover, the Activity entry in the data set on BJ is given as “Non-toxic”.

Regarding `C[C@H](C(=O)NCCc1ccc(Cl)cc1)c1cccc(C(=O)c2ccccc2)c1`, the outcome in the data set on HepG2 and in the data set on LN-229 was inactive. The result in the data set on Raji, in the data set with DU-145, in the data set on MDA-MB-231, with SJRH30 and with Daoy was Active. The inhibition result in data set [1] and in data set [2] was “Active” in each case. Besides, the Activity entry with BJ was “Non-toxic”.

On to `COc1cc(CCNC(=O)[C@@H](C)c2cccc(C(=O)c3ccccc3)c2)ccc1O`, for which the outcome in the data set on HepG2 and in the data set with LN-229 was inactive. Also, the outcome in the data set with Raji, in the data set on DU-145, in the data set on MDA-MB-231, in the data set on SJRH30 and in the data set with Daoy was Active. Besides, the inhibition entry in [1] and in data set [2] was “Active” each time. The Activity entry with BJ is “Non-toxic”.

For the compound `C[C@H](COC(=O)NCCc1ccc(O)cc1)c1cccc(C(=O)c2ccccc2)c1`, the outcome in the data set with HepG2 and in the data set with LN-229 was inactive. Further, the result in the data set on Raji, with DU-145, in the data set with MDA-MB-231, in the data set with SJRH30 and in the data set on Daoy was Active. Also, the inhibition entry in data set [1] and in data set [2] was “Active” each time. The Activity result in the data set on BJ is “Non-toxic”.

Regarding `C[C@H](C(=O)Nc1ccc(O)cc1)c1cccc(C(=O)c2ccccc2)c1`, the result in the data set on HepG2 and in the data set with LN-229 was inactive. Also, the outcome with Raji, with DU-145, with MDA-MB-231, with SJRH30 and in the data set with Daoy was Active. Moreover, the inhibition result in [1] and in data set [2] was “Active” each time. Moreover, in the data set with BJ, the Activity entry is recorded as “Non-toxic”.

Take `C[C@H](CNC(=O)Nc1ccc(O)cc1)c1cccc(C(=O)c2ccccc2)c1`: the result in the data set with HepG2 and in the data set on LN-229 was inactive. Also, the result in the data set with Raji, with DU-145, in the data set on MDA-MB-231, in the data set on SJRH30 and in the data set with Daoy was Active. Moreover, the inhibition entry in data set [1] and in [2] was “Active” throughout. Also, the Activity entry in the data set on BJ is “Toxic”.

On to `C[C@H](CNC(=O)c1ccc(O)cc1)c1cccc(C(=O)c2ccccc2)c1`, for which the result with HepG2 and in the data set on LN-229 was inactive. The outcome in the data set on Raji, in the data set on DU-145, with MDA-MB-231, in the data set on SJRH30 and in the data set on Daoy was Active. Besides, the inhibition result in data set [1] and in data set [2] was “Active” throughout. Besides, the Activity result with BJ is on record as “Non-toxic”.

Take `COc1ccc(C(=O)NC[C@@H](C)c2cccc(C(=O)c3ccccc3)c2)cc1`: the result with HepG2 and with LN-229 was inactive. Further, the result in the data set with Raji, in the data set with DU-145, with MDA-MB-231, with SJRH30 and in the data set on Daoy was Active. The inhibition entry in data set [1] and in data set [2] was “Active” throughout. In the data set on BJ, the Activity entry was “Non-toxic”.

For the compound `C[C@H](CNC(=O)CCc1ccc(O)cc1)c1cccc(C(=O)c2ccccc2)c1`, the result in the data set with HepG2 and in the data set with LN-229 was inactive. Further, the result with Raji, with DU-145, with MDA-MB-231, in the data set on SJRH30 and in the data set on Daoy was Active. The inhibition result in [1] and in data set [2] was “Active” each time. Moreover, in the data set with BJ, the Activity entry is reported as “Non-toxic”.

`COc1cccc(CCNC(=O)[C@@H](C)c2cccc(C(=O)c3ccccc3)c2)c1`: the outcome in the data set on HepG2 and in the data set with LN-229 was inactive. Besides, the outcome in the data set with Raji, in the data set with DU-145, with MDA-MB-231, in the data set with SJRH30 and in the data set on Daoy was Active. For the same compound, the inhibition result in [1] and in [2] was “Active” throughout. The Activity result with BJ is recorded as “Non-toxic”.

In the case of `C[C@H](CNC(=O)NCCc1ccc(O)cc1)c1cccc(C(=O)c2ccccc2)c1`, the result in the data set on HepG2 and in the data set with LN-229 was inactive. Moreover, the outcome in the data set with Raji, in the data set with DU-145, in the data set on MDA-MB-231, in the data set with SJRH30 and in the data set with Daoy was Active. The inhibition result in data set [1] and in [2] was “Active” in each case. For the same compound, the Activity entry in the data set with BJ is recorded as “Toxic”.
